RBBP9 inhibitor: blocks human serine hydrolase RBBP9 | hit rate 0.2% among 220,000 | inhibition, % at 7.94 µM | O75884 | recombinant RBBP9, FP-Rh probe fluorescence polarization | AID 1515;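 active means inhibition above the campaign mean of all tested compounds plus 3 SD, cut at about 14% in these data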;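 further: plate controls were DMSO wells with RBBP9 for no effect and wells lacking RBBP9 protein for full effect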
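System: RBBP9 protein / Buffer or medium: Tris/NaCl buffer pH 8.0 with 0.1% Pluronic / Probe or stimulus: Serine-hydrolase probe FP-Rh, 375 nM pre-mixing / Dosing: 7.94 µM single dose, 0.794% DMSO / Times: enzyme-compound preincubation 30 min, then probe labeling 45 min, 25 °C / Technique: fluorescence polarization (mP), excitation 525 nm, emission 598 nm / Replication: singlicate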
Fam108B counter: blocks mouse Fam108B hydrolase in RBBP9 counter-screen; inhibition, % at 9.51 µM; recombinant Fam108B, FP-Rh probe fluorescence polarization; hit rate 0.33% among 300,000;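 active means inhibition above the screen mean inhibition plus 3 SD, computed separately per campaign, cut at about 18% in these data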;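 further: inhibitors lower polarization as less probe binds the enzyme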
PAD4 inh: PAD4 (human) enzyme inhibition. recombinant PAD4, RCA probe fluorescence polarization. inhibition, % at 6.36 µM. hit rate 0.41% among 330,000;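 active means percent inhibition above a cutoff equal to the mean of all tested compounds plus 3 SD, cut at about 15% in these data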;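 further: 0% = PAD4 with RCA probe and DMSO and 100% = probe without PAD4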
GSTO1 inh: counter-screen for RBBP9 inhibitors: inhibitors of human GSTO1 | P78417 | recombinant GSTO1, activity-based probe fluorescence polarization | inhibition, % at 5.96 µM | hit rate 1.1% among 300,000 | AID 1974;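 active means inhibition above the campaign mean inhibition plus 3 SD, cut at about 35% in these data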;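 further: 0% = GSTO1-1 with DMSO and 100% = wells lacking GSTO1-1 enzyme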
PRMT1 inh: blocks human protein arginine methyltransferase 1; Q99873; recombinant PRMT1, activity-based probe fluorescence polarization; inhibition, % at 2.79 µM; hit rate 1.3% among 370,000; AID 652257;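 active means inhibition above about 21% made by adding two undisclosed values, limit read from the data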
Target sequence (Q99873 whole entry, looked up): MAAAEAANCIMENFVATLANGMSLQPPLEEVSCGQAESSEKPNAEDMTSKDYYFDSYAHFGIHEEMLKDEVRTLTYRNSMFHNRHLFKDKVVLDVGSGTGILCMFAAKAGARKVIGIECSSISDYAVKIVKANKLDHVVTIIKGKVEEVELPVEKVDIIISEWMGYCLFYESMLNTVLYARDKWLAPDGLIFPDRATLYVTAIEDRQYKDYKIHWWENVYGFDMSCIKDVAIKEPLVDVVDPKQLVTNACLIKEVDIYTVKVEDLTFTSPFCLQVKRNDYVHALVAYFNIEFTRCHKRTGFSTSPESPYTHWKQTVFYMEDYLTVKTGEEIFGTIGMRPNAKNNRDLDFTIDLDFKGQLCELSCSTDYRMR
PME-1 inh: blocks human protein phosphatase methylesterase 1; inhibition, % at 5.9 µM; AID 2130; hit rate 0.53% among 320,000; recombinant PME-1, FP-Rh probe fluorescence polarization;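 active means inhibition above the campaign mean of all compounds plus 3 SD, cut at about 26% in these data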;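 further: competitive labeling of PME-1 active site by serine hydrolase directed probe; 0% = PME-1 with DMSO and 100% = wells lacking PME-1 enzyme; inhibitors block probe labeling so polarization falls and inhibition rises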
PRMT1 confirm: confirmation of human PRMT1 inhibitors; shares compounds with PRMT1 inh; recombinant His-PRMT1, activity-based probe fluorescence polarization; inhibition, % at 2.79 µM; hit rate 42% among 3,300; AID 687036;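 active means mean inhibition across replicates above the hit cutoff derived for the earlier primary screen, cut at about 22% in these data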
* = called active by the depositor; x = no result given. Hits are enriched below; roughly 2.3% of the tested compounds scored in any of these assays.

SMILES | RBBP9 inhibitor | Fam108B counter | PAD4 inh | GSTO1 inh | PRMT1 inh | PME-1 inh | PRMT1 confirm
c1cc(SSc2ccncc2)ccn1 | x | -4 | 6 | 9 | 87* | 1 | 83*
CCN(CC)c1ccc(C=Nn2c(-c3ccc(F)cc3)n[nH]c2=S)c(O)c1 | x | x | x | x | 37* | x | 35*
CC(C)N1CC=C2C(C#N)=C(N)C(C#N)(C#N)C(c3ccccc3)C2C1 (stereo not drawn) | -2 | 3 | 6 | 9 | 37* | 1 | 33*
CC(=O)N[C@@H](C)c1nc2ccccc2n1CCNC(=O)[C@H]1CCCN1c1nc(CN2CCCCC2)cs1 | x | 1 | 2 | 0 | x | 3 | x
O=S(=O)(/N=S1\CC=CCN1S(=O)(=O)c1ccccc1)c1ccccc1 (stereo not drawn) | x | x | x | x | 41* | x | 78*
O=C(Cn1nnc(-c2ccc(N3CCOCC3)cc2)n1)N1CCOCC1 | -5 | 2 | -4 | 4 | x | -4 | x
CCOc1ccc(CCNC(=O)CS(=O)Cc2nc(-c3ccccc3Cl)oc2C)cc1OCC (stereo not drawn) | x | -1 | -3 | 1 | 0 | -5 | x
COCCCn1cn[nH]c1=S | 2 | -6 | -2 | -3 | 1 | 8 | x
Cc1ccnc(NS(=O)(=O)c2ccc(NC(=O)Cc3ccc(Br)cc3)cc2)n1 | x | -3 | -1 | -5 | -5 | -2 | x
Cc1ccc(-c2c3c(nc4sc(C(N)=O)c(N)c24)CCCC3)o1 | -4 | 4 | -5 | 3 | 32* | 6 | 3
Cc1cc(C)n2ncc(C(=O)NCCc3ccccc3)c2n1 | -4 | 0 | 5 | 4 | 2 | -1 | x
Cc1cc(C)cc(Nc2cc(=O)n(C3CCCCC3)c(=O)[nH]2)c1 | -10 | -5 | 3 | -8 | -5 | -1 | x
CCOC(=O)N1CCC(NC(=O)c2ccc(CS(=O)(=O)c3c(Cl)cccc3Cl)o2)CC1 | -7 | 1 | 1 | 8 | -1 | 8 | x
CCN1CCN(CC2COc3ccccc3O2)CC1 (stereo not drawn) | x | 0 | 6 | -4 | 0 | -2 | x
COC(=O)c1cccc(Cn2c(Cl)c(/C=N/Nc3ccccc3C)sc2=O)c1 | -5 | 17 | -3 | -1 | 79* | 2 | 1
N#C/C(=C\C=C\c1ccccc1)C(=O)NCc1cccnc1 | -4 | 3 | 13 | 7 | 3 | -4 | x
CCc1c(O)nc(SCC(=O)Nc2ccc(OC)cc2)n(C2CCCCC2)c1=O | -11 | 3 | 4 | 16 | 12 | 1 | x
Cc1cccc(N2C(=O)CC(N3CCN(c4cccc(C(F)(F)F)c4)CC3)C2=O)c1 (stereo not drawn) | 8 | 2 | -3 | 0 | 6 | 7 | x
O=C(c1ccccc1)c1cccc(NC(=O)c2ccco2)c1 | -8 | 3 | 1 | -3 | -1 | -12 | x
CCOC(=O)c1c(-c2ccco2)csc1NC(=O)COC(=O)c1cnc(C)cn1 | x | 5 | -11 | 14 | 36* | 4 | 4
COc1ccc(CCNC(=O)CSc2ccc(NC(C)=O)cc2)cc1OC | x | 1 | 2 | 4 | 25* | -1 | 31*
CC1CCN(C(=O)COC(=O)/C=C/c2ccc(Br)o2)CC1 | x | x | 7 | x | 36* | 4 | 11
CC1Sc2ccc(S(=O)(=O)CCC(=O)N3CCc4ccccc43)cc2NC1=O (stereo not drawn) | x | 1 | -1 | 28 | 5 | 9 | x
O=C(NNC(=O)c1ccncc1)c1ccncc1 | -10 | -2 | 1 | 3 | 0 | 0 | x
Cc1cccc(CSc2ccc(S(=O)(=O)N3CCCC3)cn2)c1 | x | x | -4 | x | 10 | 8 | x
SMILES | RBBP9 inhibitor | Fam108B counter | PAD4 inh | GSTO1 inh | PRMT1 inh | PME-1 inh | PRMT1 confirm
COC/C=C/C1=CC2=CC(=O)C(C)(OC(=O)c3cnc4ccccc4n3)C(=O)C2=CN1C1CC1 (stereo not drawn) | x | 3 | 9 | 29 | 11 | -3 | x
CC(=O)c1cccc(NC(=O)/C(=C/c2ccco2)NC(=O)c2ccco2)c1 | x | 1 | -1 | -1 | 46* | 3 | 27*
CCc1ccc(NC(=O)COC(=O)/C=C/c2ccco2)cc1 | x | x | -10 | x | 28* | x | -1
Cc1ccc(N2C(=O)CC(Sc3ccccc3C(=O)O)C2=O)cc1 (stereo not drawn) | -2 | 2 | 12 | -2 | 86* | 0 | 24*
COC(=O)C1=C(C)N(Cc2ccc(C)cc2)C(=O)/C1=C\c1ccc(O)c(OC)c1 | 0 | 2 | -6 | 34 | 27* | 9 | 5
O=C(CSc1nc2nc(-c3cccs3)cc(C(F)(F)F)c2c(=O)[nH]1)NCc1ccco1 | -7 | -4 | 4 | -67 | 30* | 4 | 13
NS(=O)(=O)c1ccc(CCNC2CC(=O)N(CCc3ccccc3)C2=O)cc1 (stereo not drawn) | -5 | -4 | 2 | 4 | 34* | -3 | -3
O=[N+]([O-])c1ccc(SCCc2ccccn2)cc1 | -7 | 4 | -1 | 1 | 14 | -5 | x

Screening results from PubChem BioAssay.
